Key:
[1] = test system: Rattus norvegicus; assay: Hypolipidemic activity was measured as reduction in rat serum cholesterol after oral administration in male Wistar rats at 100 mg/(kg day); assay type: functional
How it was run: (§1)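 Cholesterol-fed rats given the test compound orally by gavage on the last 3 days, with controls receiving vehicle (0.5% tragacanth mucilage). After overnight starvation, rats were killed under CO2 3 h after the last dose and bled by cardiac puncture. Serum cholesterol and triglyceride were measured by autoanalyzer and expressed as percentage reduction from control levels, with Student's t test.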

[2] = test system: Rattus norvegicus; assay: Hypolipidemic activity was measured as reduction in rat serum triglyceride after oral administration in male Wistar rats at 100 mg / (kg day); assay type: functional; how it was run: as §1
[3] = test system: Rattus norvegicus; assay: Hypolipidemic activity was measured as reduction in rat serum triglyceride after oral administration in male Wistar rats at 10 mg / (kg day); assay type: functional; how it was run: as §1
[4] = test system: Rattus norvegicus; assay: Minimum effective dose (MED) is the dose (mg/kg)that cause significant reduction in serum cholesterol of 30% compared to concurrent controls.; assay type: functional; set-up: unit: mg/kg
How it was run: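 MED was calculated from the log dose/response curve as the dose giving a statistically significant 30% fall in serum cholesterol versus concurrent controls. Measured in the 3-day oral cholesterol-fed rat screen, or in a 2-week test: groups of eight young male Wistar rats on cholesterol/cholic acid-supplemented or normal diet, dosed orally by gavage daily for 14 days, vehicle 0.5% tragacanth mucilage.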

[5] = test system: Rattus norvegicus; assay: Hypolipidemic activity was measured as reduction in rat serum cholesterol after oral administration in male Wistar rats at 10 mg / (kg day); assay type: functional; how it was run: as §1
[6] = test system: Rattus norvegicus; assay: Hypolipidemic activity was measured as reduction in rat serum triglyceride after oral administration in male Wistar rats at 30 mg / (kg day); assay type: functional; how it was run: as §1
[7] = test system: Rattus norvegicus; assay: Hypolipidemic activity was measured as reduction in rat serum cholesterol after oral administration in male Wistar rats at 30 mg / (kg day); assay type: functional; how it was run: as §1
[8] = test system: Rattus norvegicus; assay: Hypolipidemic activity was measured as reduction in rat serum cholesterol after oral administration in male Wistar rats at 100 mg / (kg day); assay type: functional; how it was run: as §1
[9] = The therapeutic safety margin (TSM) is the ratio of the minimum lethal dose (mg/kg)to the MED; assay type: ADME, organism-based; details: in vivo
How it was run: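 Young male Wistar rats, eight per group, on cholesterol/cholic acid-supplemented or normal diet; graded oral gavage doses daily for 14 days; vehicle controls (0.5% tragacanth mucilage). Mortalities recorded to give the minimum lethal daily dose. After overnight fasting, serum cholesterol assayed by autoanalyzer. MED is the dose giving a significant (t test) 30% cholesterol fall, from the log dose/response curve. TSM = minimum lethal dose/MED.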

SMILES | Reduction [1] | Reduction [2] | Reduction [3] | MED [4] | Reduction [5] | Reduction [6] | Reduction [7] | Reduction [8] | therapeutic safety margin (minimum lethal dose / MED) [9]
Cc1cc(C(c2ccccc2OC(C)C)N2CCN(C)CC2)sn1 (configuration not stated) | 83% | 86% |  |  |  |  |  |  | 
Cc1cnsc1C(c1ccc(CC(C)C)cc1)N1CCN(CCO)CC1 (configuration not stated) | 85% | 97% | 48% | 6 | 48% | 81% | 86% |  | 
Cc1cc(C(c2ccc(C(C)C)cc2)N2CCN(C(=O)c3ccccc3)CC2)sn1 (configuration not stated) |  | 16% |  |  |  |  |  | 26% | 
Cc1cc(C(O)(c2ccc(C(C)C)cc2)C2CCN(C)CC2)sn1 (configuration not stated) | 67% | 85% | 25% |  | 28% | 57% | 57% |  | 
Cc1cc(C(c2cccc(C(F)(F)F)c2)N2CCN(C)CC2)sn1 (configuration not stated) |  | 30% |  |  |  |  |  | 8% | 
Cc1cc(C(SCCN(C)C)c2ccc(C(C)C)cc2)sn1 (configuration not stated) | 36% | 55% |  |  |  |  |  |  | 
Cc1cc(C(c2cccc(Cl)c2)N2CCN(C)CC2)sn1 (configuration not stated) | 33% | 41% |  |  |  |  |  |  | 
Cc1cnsc1C(c1ccccc1Cl)N1CCN(C)CC1 (configuration not stated) | 80% | 90% | 1% | 20 | 16% | 10% | 44% |  | < 20
Cc1ccc(C(c2sncc2C)N2CCN(C)CC2)cc1C (configuration not stated) | 74% | 73% | 21% |  | 20% | 9% | 15% |  | 
Cc1ccccc1C(c1sncc1C)N1CCN(C)CC1 (configuration not stated) | 72% | 64% |  |  |  |  |  |  | 
Cc1cc(C(c2ccc(C(C)C)cc2)N2CC(C)NC(C)C2)sn1 (configuration not stated) |  | 32% |  |  |  |  |  | 16% | 
CCOC(=O)C(C)(C)Oc1ccc(Cl)cc1 [CLOFIBRATE] |  |  |  | 200 |  |  |  |  | 
Cc1cc(C(c2ccc(C)c(C)c2)N2CCN(C)CC2)sn1 (configuration not stated) |  | 1% |  |  |  |  |  | 11% | 
Cc1cc(C(c2ccc(C3CCCCC3)cc2)N2CCN(C)CC2)sn1 (configuration not stated) | 64% | 73% |  |  |  |  | 7% |  | 
Cc1cc(C(c2ccc(C(C)C)cc2)C2CCN(C)CC2)sn1 (configuration not stated) | 45% | 42% |  |  |  | 32% | 12% |  | 
Cc1cc(C(c2ccc(C(C)C)cc2)N2CCNCC2)sn1 (stereo in doubt; 66) | 68% | 73% | 4% |  | 38% | 23% | 59% |  | 
Cc1cc(C(c2ccc(OC(C)C)cc2)N2CCN(C)CC2)sn1 (configuration not stated) | 33% | 31% |  |  |  |  |  |  | 
CCCCOc1ccccc1C(c1cc(C)ns1)N1CCN(C)CC1 (configuration not stated) | 74% | 67% |  |  |  | 57% | 32% |  | 
O=C(O)c1cccnc1 [NIACIN] |  |  |  | 400 |  |  |  |  | 
Cc1ccc(C(c2cc(C)ns2)N2CCN(C)CC2)cc1 (configuration not stated) |  |  |  |  |  |  |  | 9% | 
Cc1cc(C(c2ccc(C(C)C)cc2)N2CCN(CCO)CC2)sn1 (configuration not stated) | 73% | 73% | 0% | 15 | 23% | 14% | 67% |  | 20
Cc1cc(C(c2ccc(C(C)(C)C)cc2)N2CCN(C)CC2)sn1 (configuration not stated) |  | 20% |  |  |  |  |  | 25% | 
Cc1ccccc1C(c1c(C)noc1C)N1CCNCC1 (configuration not stated) | 76% | 80% | 46% |  | 2% | 21% | 26% |  | 

SMILES | Reduction [1] | Reduction [2] | Reduction [3] | MED [4] | Reduction [5] | Reduction [6] | Reduction [7] | Reduction [8] | therapeutic safety margin (minimum lethal dose / MED) [9]
Cc1nc(C)c(C(c2ccccc2Cl)N2CCN(C)CC2)s1 (configuration not stated) | 78% | 79% |  |  |  |  |  |  | 
Cc1cc(C(c2ccc(Oc3ccccc3)cc2)N2CCN(C)CC2)sn1 (configuration not stated) | 42% | 59% |  |  |  | 25% | 17% |  | 
Cc1noc(C)c1C(OC1CCNCC1)c1ccc(C(C)C)cc1 (configuration not stated) | 45% | 23% |  |  |  | 8% | 4% |  | 
Cc1cc(C(c2ccc(OCc3ccccc3)cc2)N2CCN(C)CC2)sn1 (configuration not stated) |  | 34% |  |  |  |  |  | 11% | 
Cc1cc(C(c2ccc(C(C)C)cc2)N2CCCCC2)sn1 (configuration not stated) |  | 1% |  |  |  |  |  | 16% | 
Cc1cc(C(c2ccc(C(C)C)cc2)N2CCOCC2)sn1 (configuration not stated) |  | 10% |  |  |  |  |  | 7% | 
Cc1noc(C)c1C(OC1CCCN(C)C1)c1ccc(C(C)C)cc1 (configuration not stated) | 79% | 52% | 12% |  | 32% | 16% | 38% |  | 
Cc1noc(C)c1C(c1ccc(C(C)C)cc1)N1CC[N+](C)(C)CC1 (configuration not stated) |  | 28% |  |  |  |  |  | 1% | 
Cc1noc(C)c1C(c1ccccc1Cl)N1CCNCC1 (configuration not stated) | 87% | 97% |  |  |  | 62% | 14% |  | 
Cc1cccc(C(c2cc(C)ns2)N2CCN(C)CC2)c1 (configuration not stated) |  | 22% |  |  |  |  |  | 26% | 
Cc1cc(C(c2ccccc2C(C)C)N2CCN(C)CC2)sn1 (configuration not stated) |  |  |  |  |  | 9% | 36% |  | 
Cc1cc(C(c2ccc(C(C)C)cc2)N2CCN(S(C)(=O)=O)CC2)sn1 (configuration not stated) |  | 3% |  |  |  |  |  | 19% | 
CCc1ccc(C(c2sncc2C)N2CCN(CCO)CC2)cc1 (configuration not stated) |  |  | 3% |  | 15% | 51% | 45% |  | 
Cc1cc(C(c2ccc(F)cc2)N2CCN(C)CC2)sn1 (configuration not stated) |  | 15% |  |  |  |  |  | 11% | 
Cc1cc(C(Nc2cccnc2)c2ccc(C(C)C)cc2)sn1 (configuration not stated) |  | 5% |  |  |  |  |  | 16% | 
CC(C)OC(=O)C(C)(C)Oc1ccc(C(=O)c2ccc(Cl)cc2)cc1 [FENOFIBRATE] |  |  |  | 200 |  |  |  |  | 
CC(C)c1ccc(C(c2ccns2)N2CCN(CCO)CC2)cc1 (configuration not stated) | 74% | 89% |  | 5 |  | 49% | 80% |  | 40
CN1CCN(C(c2ccccc2)c2ccc(Cl)cc2)CC1 (configuration not stated) [CHLORCYCLIZINE] |  |  |  | 15 |  |  |  |  | 10
Cc1noc(C)c1C(c1ccccc1Cl)N1CCN(C)CC1 (configuration not stated) | 52% | 41% |  |  |  | 6% | 7% |  | 
Cc1cc(C(OCCN(C)C)c2ccc(C(C)C)cc2)sn1 (configuration not stated) | 45% | 41% |  |  |  | 36% | 3% |  | 
CN1CCN(C(c2ccccc2)c2ccccn2)CC1 (configuration not stated) | 81% | 74% |  |  |  | 16% | 22% |  | 
CCc1ccccc1C(c1cc(C)ns1)N1CCN(C)CC1 (configuration not stated) | 81% | 88% |  |  |  |  | 71% |  | 
